Holding throughout (format): functional, cell-based
Data set [1] concerns the target T1, ATP-dependent translocase ABCB1 (Homo sapiens, UniProt P08183). Kind of data set: TP_TRANSPORTER: increase in Vinblastine intracellular accumulation of 6',7'-Dihydroxybergamottin at a concentration of 20uM in LLC-GA5-COL150 cells. The conditions noted are these: pig, llc-ga5-col150, 20 µM. The procedure, abridged:
(§1)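 LLC-GA5-COL150 (LLC-PK1 transfected with human MDR1; grown with 150 ng ml⁻¹ colchicine, withdrawn 6 h before assay) and parental LLC-PK1 seeded in four-well dishes and grown 3 days. Cells were incubated 90 min with 20 nM [³H]vinblastine ± inhibitor in HEPES buffer, pH 7.4, 37°C, then washed in ice-cold buffer. Read-out was cell/medium ratio per mg protein (Lowry) by scintillation. Uptake potentiation ratio = % of control in transfectant / % of control in LLC-PK1 × 100; mean ± s.e.m., n=3.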

Data set [2] has as its target T1, ATP-dependent translocase ABCB1. Kind of data set: TP_TRANSPORTER: increase in saquinavir intracellular accumulation of 6',7'-Dihydroxybergamottin at a concentration of 20uM in LLC-GA5-COL150 cells. The following applies: pig, llc-ga5-col150, 20 µM. The procedure, abridged:
(§2)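 LLC-GA5-COL150 (human MDR1-transfected LLC-PK1; colchicine withdrawn 6 h before assay) and LLC-PK1 control cells were grown 3 days in four-well dishes. Uptake of 5 µM [¹⁴C]saquinavir ± inhibitor ran 90 min in pH 7.4 HEPES buffer at 37°C and was stopped with ice-cold washes. Cell/medium ratio was normalised to Lowry protein. Potentiation ratio = % of control (MDR1 cells) / % of control (LLC-PK1) × 100; mean ± s.e.m. of three experiments.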

The target is the same in data set [3]. Description: TP_TRANSPORTER: increase in Vinblastine intracellular accumulation in the presence of Bergamottin at 20uM in LLC-GA5-COL150 cells. The conditions noted are these: pig, llc-ga5-col150, 20 µM. In a few lines: as §1
The target is the same in data set [4]. Kind of data set: TP_TRANSPORTER: increase in Vinblastine intracellular accumulation in the presence of MK-571 at 50uM in LLC-GA5-COL150 cells. The conditions noted are these: pig, llc-ga5-col150, 50 µM. The procedure, abridged:
as §1

Data set [5] shares this target. Description: TP_TRANSPORTER: increase in Vinblastine intracellular accumulation of Nobiletin at a concentration of 20uM in LLC-GA5-COL150 cells. The following applies: pig, llc-ga5-col150, 20 µM. In a few lines: as §1
The target is the same in data set [6]. Kind of data set: TP_TRANSPORTER: increase in saquinavir intracellular accumulation in the presence of Nobiletin at 20uM in LLC-GA5-COL150 cells. The conditions noted are these: pig, llc-ga5-col150, 20 µM. The procedure, abridged: as §2
Data set [7] shares this target. Kind of data set: TP_TRANSPORTER: increase in saquinavir intracellular accumulation in the presence of Probenecid at 5mM in LLC-GA5-COL150 cells. The following applies: pig, llc-ga5-col150, 5000 µM. In a few lines: as §2
Data set [8] shares this target. Kind of data set: TP_TRANSPORTER: increase in Vinblastine intracellular accumulation in the presence of Probenecid at 5mM in LLC-GA5-COL150 cells. The conditions noted are these: pig, llc-ga5-col150, 5000 µM. In a few lines:
as §1

The target is the same in data set [9]. Description: TP_TRANSPORTER: increase in saquinavir intracellular accumulation in the presence of Sulfinpyrazone at 5mM in LLC-GA5-COL150 cells. The conditions noted are these: pig, llc-ga5-col150, 5000 µM. In a few lines:
as §2

Data set [10] has the same target. Description: TP_TRANSPORTER: increase in Vinblastine intracellular accumulation in the presence of Sulfinpyrazone at 5mM in LLC-GA5-COL150 cells. The following applies: pig, llc-ga5-col150, 5000 µM. The procedure, abridged: as §1
The target is the same in data set [11]. Kind of data set: TP_TRANSPORTER: increase in Vinblastine intracellular accumulation of Tangeretin at a concentration of 20uM in LLC-GA5-COL150 cells. The following applies: pig, llc-ga5-col150, 20 µM. The procedure, abridged:
as §1

Data set [12] shares this target. Kind of data set: TP_TRANSPORTER: increase in saquinavir intracellular accumulation of Tangeretin at a concentration of 20uM in LLC-GA5-COL150 cells. The conditions noted are these: pig, llc-ga5-col150, 20 µM. In a few lines: as §2

Activity data for 7 compounds are collected here from ChEMBL document CHEMBL2073766, “Effects of grapefruit juice and orange juice components on P-glycoprotein- and MRP2-mediated drug efflux” (Br J Pharmacol, 2004).

T1 sequence (P08183 whole entry): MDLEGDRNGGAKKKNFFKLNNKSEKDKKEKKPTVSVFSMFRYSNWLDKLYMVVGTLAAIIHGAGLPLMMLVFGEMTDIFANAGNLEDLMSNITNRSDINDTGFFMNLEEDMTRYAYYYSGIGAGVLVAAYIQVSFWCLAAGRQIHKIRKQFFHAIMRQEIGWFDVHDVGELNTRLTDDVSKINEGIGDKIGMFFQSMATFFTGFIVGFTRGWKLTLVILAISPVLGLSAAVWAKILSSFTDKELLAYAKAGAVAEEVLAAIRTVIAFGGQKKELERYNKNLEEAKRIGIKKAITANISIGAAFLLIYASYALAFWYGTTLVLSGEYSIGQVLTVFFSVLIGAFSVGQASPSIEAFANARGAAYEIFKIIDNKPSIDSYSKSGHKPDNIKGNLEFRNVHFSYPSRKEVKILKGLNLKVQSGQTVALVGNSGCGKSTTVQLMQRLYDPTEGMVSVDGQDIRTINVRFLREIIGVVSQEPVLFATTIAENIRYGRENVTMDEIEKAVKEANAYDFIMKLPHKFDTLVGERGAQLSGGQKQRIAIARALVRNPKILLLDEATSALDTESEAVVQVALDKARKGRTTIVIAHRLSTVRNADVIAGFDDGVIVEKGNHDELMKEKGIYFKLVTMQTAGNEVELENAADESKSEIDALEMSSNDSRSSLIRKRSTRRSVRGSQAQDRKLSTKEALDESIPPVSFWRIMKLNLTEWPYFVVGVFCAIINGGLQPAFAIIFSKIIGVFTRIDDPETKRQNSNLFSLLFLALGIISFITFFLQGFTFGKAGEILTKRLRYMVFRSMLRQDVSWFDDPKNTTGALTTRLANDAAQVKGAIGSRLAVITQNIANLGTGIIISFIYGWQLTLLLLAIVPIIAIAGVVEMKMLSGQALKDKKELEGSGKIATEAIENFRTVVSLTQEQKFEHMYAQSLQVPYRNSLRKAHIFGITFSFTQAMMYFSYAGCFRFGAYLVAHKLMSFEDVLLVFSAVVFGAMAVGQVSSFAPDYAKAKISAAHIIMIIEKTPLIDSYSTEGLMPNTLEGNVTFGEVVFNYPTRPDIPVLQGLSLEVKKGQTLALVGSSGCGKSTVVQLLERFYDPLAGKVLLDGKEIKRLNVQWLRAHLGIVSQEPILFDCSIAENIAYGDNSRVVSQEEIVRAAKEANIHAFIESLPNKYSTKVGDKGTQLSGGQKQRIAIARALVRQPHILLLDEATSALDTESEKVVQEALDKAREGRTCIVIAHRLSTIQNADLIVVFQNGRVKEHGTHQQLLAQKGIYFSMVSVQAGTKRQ

On to `C/C(=C\COc1c2ccoc2cc2oc(=O)ccc12)CC[C@@H](O)C(C)(C)O`, for which the Activity result in data set [1] and in data set [2] was “inhibitor [+]” throughout.
As to `CC(C)=CCC/C(C)=C/COc1c2ccoc2cc2oc(=O)ccc12` [BERGAMOTTIN], the Activity entry in data set [3] is “is not an inhibitor [-]”.
Consider `CN(C)C(=O)CCSC(SCCC(=O)O)c1cccc(/C=C/c2ccc3ccc(Cl)cc3n2)c1` (configuration not stated) [MK-571], for which the Activity result in [4] is “is not an inhibitor [-]”.
For the compound `COc1ccc(-c2cc(=O)c3c(OC)c(OC)c(OC)c(OC)c3o2)cc1OC` [NOBILETIN], the Activity result in data set [5] is “inhibitor [+]”; in [6], “is not an inhibitor [-]”.
Take `CCCN(CCC)S(=O)(=O)c1ccc(C(=O)O)cc1` [PROBENECID]: the Activity result in data set [7] and in data set [8] was “is not an inhibitor [-]” each time.
In the case of `O=C1C(CC[S+]([O-])c2ccccc2)C(=O)N(c2ccccc2)N1c1ccccc1` (configuration not stated) [SULFINPYRAZONE], the Activity result in data set [9] and in data set [10] was “is not an inhibitor [-]” throughout.
As for `COc1ccc(-c2cc(=O)c3c(OC)c(OC)c(OC)c(OC)c3o2)cc1` [TANGERETIN], the Activity entry in data set [11] and in data set [12] was “inhibitor [+]” throughout.
